Results published in ChEMBL document CHEMBL2169774, “Stabilization and structural alteration of the G-quadruplex DNA made from the human telomeric repeat mediated by Tröger's base based novel benzimidazole derivatives” (J Med Chem, 2012).
pIC50: −log10 of the molar value. Calls of active or inactive are those of the source. No cut-off for these calls is given here.

What was measured:
[1] = system: Nucleic Acid; assay: Binding affinity to human d[G3(T2AG3)3] G-quadruplex DNA in LiCl+ Na+ buffer by CD spectroscopy; assay type: nucleic-acid assay
Procedure, shortened: (§1)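 CD titration of preformed Hum21 G4DNA (4 μM) in 100 mM LiCl, 10 mM sodium cacodylate, 0.1 mM EDTA, pH 7.4. Ligand was added stepwise from 0 to 160 μM in 20 μM steps. Peaks at 250 and 295 nm and the induced CD band were monitored.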

[2] = system: NIH3T3; assay: Cytotoxicity in mouse NIH/3T3 cells incubated for 6 to 48 hrs by MTT assay; assay type: cell-based
Procedure, shortened: (§2)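 HeLa, A549 or NIH3T3 cells (15.0 × 10³/well) were grown 24 h to 70% confluency. Ligand was applied at various concentrations in 0.2% FBS for 6 or 48 h at 37 °C. Medium was then replaced with DMEM/10% FBS and growth continued 42 h. MTT was added for 4 h and formazan dissolved in DMSO. Absorbance read at 595 nm, in triplicate, viability normalized to untreated cells.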

[3] = system: HeLa; assay: Cytotoxicity in human HeLa cells at 4 uM up to 15 days by […]; assay type: functional
Procedure, shortened: (§3)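 Long-term proliferation: HeLa, A549 or NIH3T3 cells were seeded at 5.0 × 10⁴/well. They were exposed to 4 μM ligand, or 0.1% DMSO as vehicle, every 5 days. Cells were counted and reseeded at half the population over 15 days, and population versus time was plotted.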

[4] = system: Nucleic Acid; assay: Binding affinity to human d[G3(T2AG3)3] G-quadruplex DNA assessed as change in structure in CD spectral profile in LiCl buffer by CD spectroscopy; assay type: nucleic-acid assay
Procedure, shortened: (§4)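 Hum21 G4DNA (4 μM strand) was preformed in 10 mM Tris-HCl with 100 mM LiCl and 0.1 mM EDTA, pH 7.4. It was then titrated with ligand and CD spectra were recorded.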

[5] = system: Nucleic Acid; assay: Binding affinity to human d[G3(T2AG3)3] G-quadruplex DNA assessed as change in structure in CD spectral profile in LiCl+ Na+ buffer by CD spectroscopy; assay type: nucleic-acid assay; procedure, shortened: as §1
[6] = system: NIH3T3; assay: Cytotoxicity in mouse NIH/3T3 cells at 4 uM up to 15 days […]; assay type: cell-based; conditions: nih3t3, 360 h; procedure, shortened: as §3
[7] = system: Nucleic Acid; assay: Binding affinity to human d[G3(T2AG3)3] G-quadruplex DNA assessed as change in melting temperature at 20 uM in KCl buffer using compound which is heated to 90 degC for 5 mins followed by slow cooling; assay type: nucleic-acid assay
Procedure, shortened: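 Hum21 (2 μM) was folded in KCl buffer (10 mM Tris-HCl, 100 mM KCl, 0.1 mM EDTA) with ligand present at r = 10, by heating to 90 °C for 5 min and cooling slowly. CD melting was read at 266 nm. ΔTm is taken against free G4DNA, mean of two experiments.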

[8] = system: Nucleic Acid; assay: Binding affinity to human d[G3(T2AG3)3] G-quadruplex DNA assessed as change in melting temperature at 10 uM in LiCl-Na buffer; assay type: nucleic-acid assay
Procedure, shortened: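 CD melting of Hum21 G4DNA (4 μM strand) preformed by heating at 90 °C for 5 min then slow cooling over 24 h in 100 mM LiCl, 10 mM sodium cacodylate, 0.1 mM EDTA, pH 7.4. Ligand added at [ligand]/[DNA] r = 5. Melting followed at 295 nm. ΔTm is ligand-bound minus free Tm, average of two runs.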

[9] = system: Nucleic Acid; assay: Binding affinity to human d[G3(T2AG3)3] G-quadruplex DNA in LiCl buffer by CD spectroscopy; assay type: nucleic-acid assay; procedure, shortened: as §4
[10] = system: HEK293; assay: Cytotoxicity in HEK293 cells incubated for 6 to 48 hrs by MTT assay; assay type: cell-based; conditions: human
Procedure, shortened: (§5)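 HEK293 and HEK293T cells were seeded at 8.0 × 10³/well and run as in the short-term MTT protocol: treatment in 0.2% FBS, then medium change and 595 nm formazan read-out. Figure data reflect 48 h exposure, six replicates per point.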

[11] = system: Nucleic Acid; assay: Binding affinity to human d[G3(T2AG3)3] G-quadruplex DNA assessed as change in melting temperature at 20 uM in NaCl buffer; assay type: nucleic-acid assay
Procedure, shortened: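 CD melting at 295 nm of Hum21 G4DNA (2 μM strand) preformed in 10 mM Tris-HCl, 100 mM NaCl, 0.1 mM EDTA. Ligand at r = 10. ΔTm is complexed minus free Tm, mean of two experiments.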

[12] = system: Nucleic Acid; assay: Binding affinity to human d[G3(T2AG3)3] G-quadruplex DNA by UV-vis titration based assay; assay type: nucleic-acid assay
Procedure, shortened: (§6)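 UV–vis absorption titration of ligand with preformed Hum21 G4DNA, or with calf thymus duplex DNA. Hypochromicity data were converted to Scatchard plots, and the apparent association constant was obtained by linear fitting.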

[13] = system: Nucleic Acid; assay: Binding affinity to human d[G3(T2AG3)3] G-quadruplex DNA assessed formation of G-quadruplex parallel strands in 100 mM KCl buffer by CD spectroscopy; assay type: nucleic-acid assay
Procedure, shortened: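 Hum21 (4 μM strand) was heated at 90 °C for 5 min together with ligand (40 μM), then cooled slowly in 100 mM KCl buffer (10 mM Tris-HCl, 0.1 mM EDTA, pH 7.4). CD spectra were recorded to assign parallel or antiparallel topology.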

[14] = system: HEK-293T; assay: Cytotoxicity in transformed HEK293T cells incubated for 6 to 48 hrs by MTT assay; assay type: functional, cell-based; conditions: Homo sapiens; procedure, shortened: as §5
[15] = system: Nucleic Acid; assay: Ratio of Kapp for human d[G3(T2AG3)3] G-quadruplex DNA to Kapp for calf thymus duplex DNA; assay type: nucleic-acid assay; procedure, shortened: as §6
[16] = system: A549; assay: Cytotoxicity in human A549 cells incubated for 6 to 48 hrs by MTT assay; assay type: functional, cell-based; procedure, shortened: as §2
[17] = system: A549; assay: Cytotoxicity in human A549 cells at 4 uM up to 15 days […]; assay type: functional; procedure, shortened: as §3
[18] = target: Telomerase reverse transcriptase (Homo sapiens, UniProt O14746); assay: Inhibition of telomerase extracted from human A549 cells by TRAP-LIG assay; assay type: cell-free
Chain of Telomerase reverse transcriptase (O14746 whole entry): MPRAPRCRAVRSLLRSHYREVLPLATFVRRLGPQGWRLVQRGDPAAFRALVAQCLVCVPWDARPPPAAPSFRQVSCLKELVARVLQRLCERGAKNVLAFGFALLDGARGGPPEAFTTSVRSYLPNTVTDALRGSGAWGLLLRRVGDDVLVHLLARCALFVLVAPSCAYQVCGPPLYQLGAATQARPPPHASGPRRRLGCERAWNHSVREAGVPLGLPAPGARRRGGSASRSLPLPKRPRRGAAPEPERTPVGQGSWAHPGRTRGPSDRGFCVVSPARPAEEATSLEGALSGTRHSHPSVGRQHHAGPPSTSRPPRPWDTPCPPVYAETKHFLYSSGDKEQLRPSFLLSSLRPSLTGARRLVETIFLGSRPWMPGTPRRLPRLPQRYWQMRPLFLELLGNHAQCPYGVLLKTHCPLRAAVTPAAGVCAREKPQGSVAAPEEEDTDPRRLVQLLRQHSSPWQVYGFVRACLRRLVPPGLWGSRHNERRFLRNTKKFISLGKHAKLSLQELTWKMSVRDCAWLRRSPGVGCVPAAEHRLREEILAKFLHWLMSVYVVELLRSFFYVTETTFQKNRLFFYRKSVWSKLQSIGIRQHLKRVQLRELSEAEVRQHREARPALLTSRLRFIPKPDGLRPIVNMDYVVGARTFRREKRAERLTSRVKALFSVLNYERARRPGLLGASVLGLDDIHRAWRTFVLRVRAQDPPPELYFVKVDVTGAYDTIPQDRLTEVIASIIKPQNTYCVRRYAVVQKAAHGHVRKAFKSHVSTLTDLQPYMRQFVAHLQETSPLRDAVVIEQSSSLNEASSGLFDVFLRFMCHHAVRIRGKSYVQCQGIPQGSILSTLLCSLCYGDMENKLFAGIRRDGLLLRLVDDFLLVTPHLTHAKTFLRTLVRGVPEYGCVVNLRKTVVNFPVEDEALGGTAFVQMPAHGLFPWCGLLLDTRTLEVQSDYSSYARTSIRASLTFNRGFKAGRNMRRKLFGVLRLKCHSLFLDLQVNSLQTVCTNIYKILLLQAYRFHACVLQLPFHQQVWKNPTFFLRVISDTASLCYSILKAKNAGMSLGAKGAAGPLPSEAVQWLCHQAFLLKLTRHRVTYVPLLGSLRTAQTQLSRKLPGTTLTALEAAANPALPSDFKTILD
Procedure, shortened: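 Three-step TRAP-LIG assay with A549 protein extract (500 ng/sample) and TS primer in TRAP buffer (pH 8.3, 68 mM KCl), ligand at 5–60 μM. Elongation ran at 30 °C for 10 min. Ligand was then removed on a spin column. PCR with ACX primer ran 30 cycles. Products were resolved on 10% PAGE and read by phosphorimager. IC50 is the mean of three experiments.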

[19] = system: Nucleic Acid; assay: Binding affinity to human d[G3(T2AG3)3] G-quadruplex DNA assessed as change in melting temperature at 20 uM in KCl buffer; assay type: nucleic-acid assay
Procedure, shortened: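 CD melting of preformed Hum21 G4DNA (2 μM) in 10 mM Tris-HCl, 100 mM KCl, 0.1 mM EDTA, read at 292 nm. Ligand added at r = 10. ΔTm is bound minus free Tm, average of two runs.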

[20] = system: HeLa; assay: Cytotoxicity in human HeLa cells incubated for 6 to 48 hrs by MTT assay; assay type: functional, cell-based; procedure, shortened: as §2
[21] = system: Nucleic Acid; assay: Induction of topology changes in human d[G3(T2AG3)3] G-quadruplex DNA in 100 uM KCl buffer by EMSA method; assay type: nucleic-acid assay; conditions: in the assay text read “100 mM KCl” for “100 uM KCl”
Procedure, shortened: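 5′-32P-labelled Hum21 G4DNA (5 μM) was used under two conditions. In one, it was preformed in 100 mM KCl and then given ligand (25 μM). In the other, it was folded with ligand (15–60 μM) by heating at 90 °C for 5 min and slow cooling in 100 mM KCl. Samples were run on native polyacrylamide gel with a dT20 mobility marker.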

[22] = system: Nucleic Acid; assay: Binding affinity to human d[G3(T2AG3)3] G-quadruplex DNA assessed as change in structure in CD spectral profile in 100 mM KCl buffer by CD spectroscopy; assay type: nucleic-acid assay
Procedure, shortened: (§7)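 CD spectral titration of preformed Hum21 G4DNA (4 μM) in 10 mM Tris-HCl, 100 mM KCl, 0.1 mM EDTA, pH 7.4. Ligand was added at 0–160 μM in 20 μM increments. The induced CD band was followed.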

[23] = system: Nucleic Acid; assay: Binding affinity to human d[G3(T2AG3)3] G-quadruplex DNA in 100 mM KCl buffer by CD spectroscopy; assay type: nucleic-acid assay; procedure, shortened: as §7

| Activity [1] | Activity [4] | Activity [5] | ΔTm [7] [°C] | ΔTm [8] [°C] | Activity [9] | ΔTm [11] [°C] | Kapp [12] [×10⁵ /M] | Activity [13] | Ratio [15] | pIC50 [18] | ΔTm [19] [°C] | Compound | Activity [2] | Activity [3] | Activity [6] | Activity [10] | Activity [14] | Activity [16] | Activity [17] | Activity [20] | other results |
| --- | --- | --- | --- | --- | --- | --- | --- | --- | --- | --- | --- | --- | --- | --- | --- | --- | --- | --- | --- | --- | --- |
| Active | inactive | inactive | 15 | 9.3 | Active | 9 | 1.4 | Active | 100 | 4.46 | 8 | CN1CCN(c2ccc3nc(-c4ccc5c(c4)CN4CN5Cc5cc(-c6nc7ccc(N8CCN(C)CC8)cc7[nH]6)ccc54)[nH]c3c2)CC1 | Toxic | 100% | Toxic | Toxic | Active | Active | 100% | Active | Activity [21]: inactive; Activity [22]: inactive; Activity [23]: Active |
| Active | inactive | inactive | 17 | 9.5 | Active | 11 | 4.2 | Active | 100 | 4.84 | 10 | OCCN1CCN(c2ccc3nc(-c4ccc5c(c4)CN4CN5Cc5cc(-c6nc7ccc(N8CCN(CCO)CC8)cc7[nH]6)ccc54)[nH]c3c2)CC1 | Toxic | Active | Toxic | Toxic | Active | Active | Active | Active | Activity ([17]; record 2): 100%; Activity [21]: Active; Activity [22]: inactive; Activity [23]: Active |
